Test results taken from ChEMBL document CHEMBL1926554, “Diarylheptanoids from the seeds of Alpinia katsumadai as heat shock factor 1 inducers” (J Nat Prod, 2011).
The source made the active and inactive calls. No cut-off for these calls is given here.

Columns and labels:
NCI-H460 [1] = experiment: Induction of HSP70 expression in human NCI-H460 cells at 1 uM after 24 hrs by Western blotting relative to control; format: functional
Summary of the method: (§1)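 NCI-H460 (human non-small-cell lung cancer) cells treated 24 h. Lysates run on SDS-PAGE, transferred to nitrocellulose, probed with antibodies to HSF1, HSP27 and HSP70, detected by ECL. Band signals normalized to β-actin and compared with untreated cells. Mean ± SD of three independent experiments done in triplicate, p < 0.05 versus untreated.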

NCI-H460 [2] = experiment: Induction of HSP27 expression in human NCI-H460 cells at 1 uM after 24 hrs by Western blotting relative to control; format: functional; summary of the method: as §1
NCI-H460 [3] = experiment: Cytotoxicity against human NCI-H460 cells after overnight incubation by MTT assay; format: cell-based
Summary of the method: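 Human non-small-cell lung cancer NCI-H460 cells. Cytotoxicity read by MTT assay. IC50 taken as the concentration (μM) giving 50% inhibition of cell growth.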

NCI-H460 [4] = experiment: Induction of HSF1 expression in human NCI-H460 cells at 1 uM after 24 hrs by Western blotting relative to control; format: functional; summary of the method: as §1

SMILES | fold change (FC) (NCI-H460 [1]) | fold change (FC) (NCI-H460 [2]) | IC50 (NCI-H460 [3]) | fold change (FC) (NCI-H460 [4]) | Activity (NCI-H460 [1]) | Activity (NCI-H460 [2]) | Activity (NCI-H460 [4])
COc1cc(O)c(C(/C=C/CC(O)CCc2ccc(O)cc2)c2ccc(O)cc2)c(O)c1C(=O)/C=C/c1ccccc1 (mixture of isomers) | 1.373 | 1.403 | 47.4 µM | 1.438 |  |  | 
COc1cc(O)c(C(/C=C/CC(O)CCc2ccccc2)c2ccc(O)cc2)c(O)c1C(=O)/C=C/c1ccccc1 (mixture of isomers) | 1.313 | 1.25 | 39.8 µM | 1.19 |  |  | 
COc1cc(O)c(C(/C=C/CC(O)CCc2ccccc2)c2ccc(O)cc2)c(O)c1C(=O)/C=C/c1ccc(O)cc1 (mixture of isomers) | 1.229 | 1.27 | 45.7 µM | 1.316 |  |  | 
CC(=O)O[C@H]1C(=O)[C@@]2(C)[C@H]([C@H](OC(=O)c3ccccc3)[C@]3(O)C[C@H](OC(=O)[C@H](O)[C@@H](NC(=O)c4ccccc4)c4ccccc4)C(C)=C1C3(C)C)[C@]1(OC(C)=O)CO[C@@H]1C[C@@H]2O [PACLITAXEL] |  |  | 8 µM |  |  |  | 
O=C(/C=C/c1ccc(O)cc1)C[C@H](O)CCc1ccccc1 |  |  |  |  | inactive | inactive | inactive
Oc1ccc(CC[C@H](O)C[C@H](O)/C=C/c2ccccc2)cc1 |  |  |  |  | inactive | inactive | inactive
CC1=C(O)C(=O)C=C2C1=CC=C1[C@@]2(C)CC[C@@]2(C)[C@@H]3C[C@](C)(C(=O)O)CC[C@]3(C)CC[C@]12C [CELASTROL] | 1.371 | 1.216 | 12.3 µM | 1.066 |  |  | 
